From ChEMBL document CHEMBL3352378, “Novel carbazole inhibits phospho-STAT3 through induction of protein-tyrosine phosphatase PTPN6” (J Med Chem, 2014)
The source made the active and inactive calls. The rule behind the calls is not given here.

Tests used:
[1] = target: Signal transducer and activator of transcription 3 (Homo sapiens) (UniProt P40763); assay: Inhibition of STAT3 in human SUM149PT cells assessed as reduction of IL-6 induced STAT3 phosphorylation at Y705 incubated for 2 hrs prior to IL-6 challenge measured after 30 mins by Western blotting analysis; type: cell-based
Sequence of Signal transducer and activator of transcription 3 (Homo sapiens) (P40763 whole entry): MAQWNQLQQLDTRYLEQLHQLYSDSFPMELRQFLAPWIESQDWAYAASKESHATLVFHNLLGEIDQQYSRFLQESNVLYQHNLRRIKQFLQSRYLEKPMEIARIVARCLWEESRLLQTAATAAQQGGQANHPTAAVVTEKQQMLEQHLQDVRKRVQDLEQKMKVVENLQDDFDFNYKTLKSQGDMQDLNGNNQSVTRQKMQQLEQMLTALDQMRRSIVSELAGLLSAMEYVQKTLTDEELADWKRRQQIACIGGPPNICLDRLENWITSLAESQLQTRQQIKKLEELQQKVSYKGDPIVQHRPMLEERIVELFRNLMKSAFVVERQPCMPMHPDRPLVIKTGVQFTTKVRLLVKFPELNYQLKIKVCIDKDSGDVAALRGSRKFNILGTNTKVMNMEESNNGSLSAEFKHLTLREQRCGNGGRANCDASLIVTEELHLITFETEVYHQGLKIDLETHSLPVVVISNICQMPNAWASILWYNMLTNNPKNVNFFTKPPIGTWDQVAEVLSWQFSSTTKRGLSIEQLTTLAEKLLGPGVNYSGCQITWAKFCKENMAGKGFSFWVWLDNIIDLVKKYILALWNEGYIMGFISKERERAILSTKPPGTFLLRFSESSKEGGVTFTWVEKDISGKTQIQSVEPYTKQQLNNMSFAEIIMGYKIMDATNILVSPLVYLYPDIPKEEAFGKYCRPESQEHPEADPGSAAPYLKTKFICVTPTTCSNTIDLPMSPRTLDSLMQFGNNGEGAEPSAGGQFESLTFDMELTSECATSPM

[2] = target: Tyrosine-protein phosphatase non-receptor type 6 (Homo sapiens) (UniProt P29350); assay: Induction of PTPN6 in human SUM149PT cells assessed as inhibition of STAT3 phosphorylation at 3 uM after 16 hrs by Western blotting analysis in presence of pervanadate; type: cell-based
Sequence of Tyrosine-protein phosphatase non-receptor type 6 (Homo sapiens) (P29350 whole entry): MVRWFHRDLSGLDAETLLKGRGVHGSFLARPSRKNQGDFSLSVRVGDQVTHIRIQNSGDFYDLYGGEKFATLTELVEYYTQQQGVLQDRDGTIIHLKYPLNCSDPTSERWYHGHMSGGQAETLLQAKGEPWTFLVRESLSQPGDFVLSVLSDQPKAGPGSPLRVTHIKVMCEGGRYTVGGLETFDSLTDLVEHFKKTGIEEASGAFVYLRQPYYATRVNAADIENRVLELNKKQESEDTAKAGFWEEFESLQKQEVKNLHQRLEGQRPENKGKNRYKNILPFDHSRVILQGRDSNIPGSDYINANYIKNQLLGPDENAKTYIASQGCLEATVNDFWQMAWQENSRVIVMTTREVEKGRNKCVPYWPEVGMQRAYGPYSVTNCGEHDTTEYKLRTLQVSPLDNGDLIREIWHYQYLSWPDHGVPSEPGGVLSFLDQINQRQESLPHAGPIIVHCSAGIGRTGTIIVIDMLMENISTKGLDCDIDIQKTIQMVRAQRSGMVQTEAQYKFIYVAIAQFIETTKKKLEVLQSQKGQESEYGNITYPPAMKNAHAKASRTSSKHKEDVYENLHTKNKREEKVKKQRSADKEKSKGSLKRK
In short: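 HS578T and SUM149PT cells treated for 16 h without or with increasing pervanadate as a phosphatase inhibitor; JAK1/2 inhibitor CP690550 run in parallel. Lysates immunoblotted for phospho-STAT3 (Y705), with β-actin as loading control.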

[3] = target: Signal transducer and activator of transcription 3 (Homo sapiens) (UniProt P40763); assay: Inhibition of STAT3 in human Hs578T cells assessed as reduction of cyclin D1 mRNA expression at 0.3 to 1 uM after 24 hrs by RT-PCR analysis; type: cell-based; conditions: Hs-578T
In short: (§1)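 HS578T and SUM149PT cells treated for 24 h with increasing concentrations. Transcripts measured by RT-PCR, normalized to GAPDH as loading control.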

[4] = tested on: HCC1937; assay: Cytotoxicity against human HCC1937 cells after 72 hrs by MTT assay; type: functional, cell-based
In short: (§2)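 Cells exposed to increasing concentrations for about 72 h, and viability read by MTT. EC50 fitted with CompuSyn. Two independent experiments, each in triplicate, mean ± SEM. Compound stocks 10 mM in DMSO.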

[5] = Drug uptake in human MDA-MB-231 cell nucleus at 10 uM after 1 hr by two-photon confocal microscopy; type: ADME, cell-based; conditions: mda-mb-231, 1 h
In short: (§3)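 MDA-MB-231 cells grown overnight on fibronectin/[…]-coated slides, then given 10 μM compound or DMSO for 1 h. Cells washed with PBS and fixed in 4% formaldehyde. Two-photon excitation at 725 nm, emission collected through a 500–550 nm filter.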

[6] = target: Signal transducer and activator of transcription 3 (Homo sapiens) (UniProt P40763); assay: Inhibition of STAT3 in human Hs578T cells assessed as reduction of IL-6 induced STAT3 phosphorylation at Y705 incubated for 2 hrs prior to IL-6 challenge measured after 30 mins by Western blotting analysis; type: cell-based; conditions: Hs-578T
In short: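 Cells pretreated with compound for 2 h, then stimulated with IL-6 at 5 ng/mL for 30 min. Lysates immunoblotted for phospho-STAT3 (Y705), with β-actin as loading control.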

[7] = tested on: Mus musculus; assay: Toxicity in athymic Balb/c nude mouse xenografted with human SUM149 cells assessed as lethargy at 10 to 30 mg/kg, ip administered every other day for 5 days; type: organism-based; design: dose 10-30 mg/kg, route intraperitoneal; conditions: in vivo, 120 h
In short: (§4)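 SUM149 cells (3×10^6) implanted subcutaneously in the right auxiliary region of male and female athymic nude mice (18–22 g). Groups of five, randomized; dosed ip every other day at 10 or 30 mg/kg from 1 mg/mL Cremophore 10%/PEG400 3%/PBS vehicle, vehicle control. Tumor volume by caliper (L×w×w/2); body weight, appetite, activity and lethargy monitored.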

[8] = tested on: Hs-578T; assay: Induction of PTPN6 protein expression in human Hs578T cells transfected with control-siRNA after 24 hrs by Western blotting analysis; type: functional, cell-based
In short: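 HS578T cells transfected with 100 nM control or PTPN6 siRNA using Lipofectamine 2000 in serum-free medium. Medium with 20% FBS added after 4 h, and cells kept 3 days. Then treated with DMSO or compound for 24 h. PTPN6 and phospho-STAT3 immunoblotted and quantified by ImageJ densitometry.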

[9] = tested on: MDA-MB-436; assay: Cytotoxicity against human MDA-MB-436 cells after 72 hrs by MTT assay; type: functional, cell-based; in short: as §2
[10] = Antitumor activity against human SUM149 cells xenografted in athymic Balb/c nude mouse assessed as PTPN6 upregulation at 30 mg/kg, ip administered every other day for 5 days measured on day 5 by Western blotting analysis; type: functional, organism-based; design: dose 30 mg/kg; conditions: SUM149PT
In short: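 SUM149 subcutaneous xenografts in nude mice (n = 5), dosed ip every other day in Cremophore/PEG400/PBS vehicle. Tumors taken on day 5 were immunoblotted for PTPN6, STAT3 and pSTAT3, with GAPDH as control. PTPN6 quantified by densitometry with a one-tailed t test.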

[11] = target: Signal transducer and activator of transcription 3 (Homo sapiens) (UniProt P40763); assay: Inhibition of STAT3 in human SUM149PT cells assessed as reduction of cyclin D1 mRNA expression at 0.3 to 1 uM after 24 hrs by RT-PCR analysis; type: cell-based; in short: as §1
[12] = tested on: Mus musculus; assay: Toxicity in athymic Balb/c nude mouse xenografted with human SUM149 cells assessed as change in body weight at 10 to 30 mg/kg, ip administered every other day for 5 days; type: organism-based; design: dose 10-30 mg/kg, route intraperitoneal; conditions: in vivo, 120 h; in short: as §4
[13] = Drug uptake in human MDA-MB-231 cell cytoplasm at 10 uM after 1 hr by two-photon confocal microscopy; type: ADME, cell-based; conditions: mda-mb-231, 1 h; in short: as §3
[14] = tested on: A549; assay: Cytotoxicity against human A549 cells after 72 hrs by MTT assay; type: functional; conditions: A549, 72 h; in short: as §2
[15] = target: Signal transducer and activator of transcription 3 (Homo sapiens) (UniProt P40763); assay: Inhibition of STAT3 in human Hs578T cells assessed as reduction of cyclin D1 level at 0.3 to 3 uM after 24 hrs by Western blotting analysis; type: cell-based; conditions: Hs-578T
In short: (§5)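 HS578T and SUM149PT cells given increasing concentrations for 24 h. Lysates immunoblotted with the indicated antibodies, β-actin as loading control.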

[16] = Cytotoxicity against human PC3 cells after 72 hrs by MTT assay; type: functional; conditions: PC-3, 72 h; in short: as §2
[17] = tested on: BT-549; assay: Cytotoxicity against human BT549 cells after 72 hrs by MTT assay; type: functional, cell-based; in short: as §2
[18] = tested on: A-431; assay: Cytotoxicity against human A431 cells after 72 hrs by MTT assay; type: functional; conditions: A-431, 72 h; in short: as §2
[19] = Antitumor activity against human SUM149 cells xenografted in athymic Balb/c nude mouse at 10 to 30 mg/kg, ip administered every other day for 5 days measured on day 5; type: functional, SUM149PT; conditions: dose mg/kg 10-30; route intraperitoneal; in short: as §4
[20] = target: Signal transducer and activator of transcription 3 (Homo sapiens) (UniProt P40763); assay: Inhibition of STAT3 in human Hs578T cells assessed as reduction of STAT3 phosphorylation at Y705 after 24 hrs by Western blotting analysis; type: cell-based; conditions: Hs-578T; in short: as §5
[21] = tested on: MDA-MB-453; assay: Cytotoxicity against human MDA-MB-453 cells after 72 hrs by MTT assay; type: functional, cell-based; in short: as §2
[22] = target: Signal transducer and activator of transcription 3 (Homo sapiens) (UniProt P40763); assay: Inhibition of STAT3 in human Hs578T cells assessed as reduction of IL-6 induced transactivation incubated for 1 hr prior to IL-6 challenge measured after 2 hrs by luciferase reporter gene assay; type: cell-based; conditions: Hs-578T
In short: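 Cells transfected with the APRE-Luc STAT3-responsive reporter. Pretreated 1 h with increasing concentrations, then given 5 ng/mL IL-6: 2 h for HS578T, 16 h for MCF7. Luciferase read afterwards; relative activity as mean ± SD of triplicates.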

For Cc1c(OS(=O)(=O)c2cccc3c(N(C)C)cccc23)ccc2c1[nH]c1cc(O)ccc12, which inhibition [1] is on record?
Its inhibition is “Dose-dependent effect”.

And the inhibition [2]?
Its inhibition is “inactive”.

What about the inhibition [3] of the same molecule?
Its inhibition is “Active”.

What about the Activity [4] of the same molecule?
Its Activity is “Active”.

And the Drug uptake [5]?
Its Drug uptake is “Not Active”.

And the inhibition [6]?
The inhibition was “Dose-dependent effect”.

And the Activity [7]?
The Activity was “Non-toxic”.

And the Activity [8]?
Its Activity is “Active”.

And the Activity [9]?
Its Activity is “Active”.

And the Activity [10]?
The Activity was “Active”.

And the inhibition [11]?
The inhibition was “Active”.

What about the Activity [12] of the same molecule?
The Activity was “Non-toxic”.

And the Drug uptake [13]?
The Drug uptake was “Active”.

What about the GI50 [14] of the same molecule?
The GI50 was 2.5 µM.

What about the inhibition [15] of the same molecule?
Its inhibition is “Active”.

What about the GI50 [16] of the same molecule?
Its GI50 is 3 µM.

What about the Activity [17] of the same molecule?
Its Activity is “Active”.

And the GI50 [18]?
The GI50 was 0.16 µM.

And the TGI [19]?
The TGI was 57%.

And the inhibition [20]?
The inhibition was “Dose-dependent effect”.

What about the Activity [21] of the same molecule?
The Activity was “Active”.

And the inhibition [22]?
Its inhibition is “Dose-dependent effect”.
